Source: PubChem (several laboratories)
Sampled rows, rich in hits. Any-hit rate of the full collection: about 4.1%.
KCNK3 block = human KCNK3 channel inhibition, primary screen | CHO-KCNK3 thallium flux, FluxOR fluorescence; active compounds read low | B-score at 10 µM | 0.84% of 340,000 active;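 active = B-score under library mean minus 4 SD, starting fluorescence ratio at most library mean plus 5 SD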;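 also: more negative B-score means stronger inhibition of thallium flux through KCNK3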
KCNQ1 pot = potentiators or activators of human KCNQ1 potassium channel. CHO-K1 KCNQ1, thallium flux FluxOR fluorescence; active compounds read high. B-score at 10 µM. 0.35% of 310,000 active. AID 2648;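 active = fluorescence ratio B-score, a plate-corrected score, at least three library SD, with initial intensity B-score within 5 SD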
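assay system = CHO-K1 cells stably expressing KCNQ1 | medium = assay buffer, equal DMSO in all wells | timing = 37 °C overnight plating, 90-min dark dye load, 20-min compound pretreatment | measured by = kinetic FluxOR thallium fluorescence, 10-s 1-Hz baseline, 110-s post-stimulus read | measure = fluorescence change relative to baseline, converted to B score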
KCNQ1 inh = inhibitors of human KCNQ1 potassium channel. P51787. CHO-K1 KCNQ1, FluxOR thallium flux fluorescence; active compounds read high. B-score at 10 µM. 1.3% of 310,000 active. AID 2642;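 active = compounds whose thallium flux B-score, printed positive for inhibition, exceeds three library SD while starting fluorescence stays within three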;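 also: channel opened by potassium depolarization with thallium stimulus after 20 min compound exposure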
KCC2 mod = modulators of human KCC2 chloride dependent transport; 2.2% of 190,000 active; Q9H2X9; KCC2 cells, thallium flux FluoZin-2 fluorescence; AID 1456; B-score of Tl+ flux slope (higher = more flux/activation; lower = inhibition) at 10 µM;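 active = thallium flux slope and its plate-corrected score both differing from the plate sample mean at a set confidence after two filtering rounds, in either direction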;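 also: slope of fluorescence scaled to starting intensity during 10 to 20 s after thallium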
hERG rescue = compounds protecting human hERG from proarrhythmic drug block; Q12809; CHO-hERG, FluxOR thallium flux, dofetilide IC70 present; activation (rescue from dofetilide block), less the hit threshold, % at 10 µM; 0.51% of 310,000 active; AID 1511;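 active = activation above the mean of controls blocked by dofetilide plus 5 SD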;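 also: thallium influx through hERG after potassium depolarization seen as dye fluorescence rise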
Target sequence (Q12809 whole entry, looked up): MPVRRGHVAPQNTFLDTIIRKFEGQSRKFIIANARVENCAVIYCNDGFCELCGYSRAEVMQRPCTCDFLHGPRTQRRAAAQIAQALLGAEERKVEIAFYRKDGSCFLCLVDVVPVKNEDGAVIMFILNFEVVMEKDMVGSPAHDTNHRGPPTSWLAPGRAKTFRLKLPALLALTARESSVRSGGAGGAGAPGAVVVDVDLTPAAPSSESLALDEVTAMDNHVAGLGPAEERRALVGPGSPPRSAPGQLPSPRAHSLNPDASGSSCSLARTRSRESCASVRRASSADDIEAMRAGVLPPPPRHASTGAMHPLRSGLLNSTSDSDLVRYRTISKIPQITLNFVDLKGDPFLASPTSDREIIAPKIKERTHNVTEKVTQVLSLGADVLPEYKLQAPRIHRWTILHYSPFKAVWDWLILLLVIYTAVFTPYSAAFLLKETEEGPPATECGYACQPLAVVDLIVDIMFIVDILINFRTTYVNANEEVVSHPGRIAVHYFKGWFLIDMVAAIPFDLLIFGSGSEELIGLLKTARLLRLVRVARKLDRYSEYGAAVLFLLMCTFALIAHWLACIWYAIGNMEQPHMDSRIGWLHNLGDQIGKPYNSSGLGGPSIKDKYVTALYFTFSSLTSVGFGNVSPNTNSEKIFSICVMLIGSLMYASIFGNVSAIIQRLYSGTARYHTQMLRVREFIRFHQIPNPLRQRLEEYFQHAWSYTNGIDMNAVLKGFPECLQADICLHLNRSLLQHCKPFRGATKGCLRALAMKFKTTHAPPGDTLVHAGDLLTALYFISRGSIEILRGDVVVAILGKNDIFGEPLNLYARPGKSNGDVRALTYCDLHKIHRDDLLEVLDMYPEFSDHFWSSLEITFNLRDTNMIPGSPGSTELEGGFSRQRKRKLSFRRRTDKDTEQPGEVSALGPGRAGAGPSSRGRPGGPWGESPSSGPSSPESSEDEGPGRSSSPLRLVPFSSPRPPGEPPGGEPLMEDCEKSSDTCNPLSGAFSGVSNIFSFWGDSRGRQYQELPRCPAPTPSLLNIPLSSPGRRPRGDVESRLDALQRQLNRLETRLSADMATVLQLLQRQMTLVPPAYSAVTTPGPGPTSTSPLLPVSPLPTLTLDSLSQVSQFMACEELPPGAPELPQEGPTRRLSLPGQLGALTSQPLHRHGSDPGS
KCNK9 block = inhibitors of human KCNK9 two-pore domain potassium channel; HEK293 KCNK9, FluxOR thallium flux fluorescence; active compounds read low; B-score at 10 µM; 1.2% of 310,000 active;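 active = ratio B-score over 3 SD below the library mean, with starting fluorescence within 5 SD of its mean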;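 also: negative B-score means less thallium flux so channel inhibition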
KCC2 sec1 = confirmation of human KCC2 transport modulators; shares compounds with KCC2 mod; HEK293-KCC2, thallium flux, FluoZin2 fluorescence; active compounds read high; normalised thallium flux (F/F0 slope) at 10 µM; 15% of 3,700 active;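 active = thallium flux slope above the same plate's solvent-only control mean plus 3 SD; inconclusive = the two replicate wells disagree; inactive = no significant difference from solvent-only control wells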
KCC2 bumet counter = bumetanide-insensitive thallium flux in KCC2 cells with ouabain, counter-screen | HEK293-KCC2 + bumetanide/ouabain, thallium flux FluoZin2; active compounds read high | AID 1714 | normalized thallium flux at 10 µM | shares compounds with KCC2 mod | 49% of 3,700 active;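 active = thallium entry rate above the same plate's blocked-transporter control wells by more than 3 SD; inconclusive = the two repeat wells disagree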;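 also: raw slope of fluorescence over initial fluorescence between 10 and 20 s after thallium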
KCC2 secondary2 = confirmation of human KCC2 transport modulators; normalized thallium flux at 10 µM; HEK293-KCC2, thallium flux FluoZin2 fluorescence; actives lie on both sides; F/F0 rise rate, 10–20 s post-thallium; shares compounds with KCC2 mod; 23% of 3,700 active;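 active = thallium flux slope more than 3 SD above or below the plate's solvent-only control mean, mostly below; inconclusive = the two repeat wells disagreed; inactive = no significant shift from solvent-only controls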
HEK293 Tl flux = acts in parental HEK cells, KCC2 counter-screen; AID 1716; HEK293 parental cells, thallium flux FluoZin2, ouabain; baseline-ratio fluorescence slope, 10–20 s after thallium; 46% of 3,700 active; thallium flux rate (normalised fluorescence) at 10 µM; shares compounds with KCC2 mod;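 active = thallium flux rate significantly above the same plate's solvent-only control wells, beyond their mean plus 3 SD; inconclusive = the two replicate wells gave conflicting results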
KCC2 ouabain = confirmation of human KCC2 modulators with ouabain; shares compounds with KCC2 mod; HEK293-KCC2, thallium flux FluoZin2 fluorescence; bidirectional: low = inhibitor, high = activator; raw Tl+ flux slope (below DMSO = inhibition, above = activation) at 10 µM; 48% of 3,700 active;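 active = thallium flux slope beyond 3 SD from same-plate DMSO control mean in most replicates, usually higher, sometimes lower; inconclusive = repeat tests gave conflicting results; inactive = no significant difference from controls in most replicates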;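 also: slope of initial-normalized fluorescence between seconds 10 and 20 after thallium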
HEK293 Tl flux2 = counter-screen for KCC2 modulators: effect in parental HEK293 cells; AID 1718; shares compounds with KCC2 mod; thallium flux slope at 10 µM; thallium flux FluoZin-2 fluorescence slope; 33% of 3,700 active;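 active = thallium flux slope above the same plate's solvent-control mean plus 3 SD in both duplicate wells; inconclusive = duplicate wells that disagreed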;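 also: run without ouabain in cells lacking the KCC2 cotransporter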
Each line names hits and unclear results; the compound was inactive in the other large screens (follow-up assays come after a bar, where shown).

Cc1sc2ncnc(SCC(=O)NC(=O)c3cccn3C)c2c1C	KCNQ1 pot 11, KCC2 mod 59 | KCC2 sec1 0.039 | KCC2 bumet counter 0.13 | KCC2 secondary2 0.045 | HEK293 Tl flux 0.072 | KCC2 ouabain 0.072 | HEK293 Tl flux2 0.029
CCOc1ccc2c(C)cc(=O)oc2c1OCC	none
Cn1c(-c2csc(-c3ccccc3)n2)n[nH]c1=S	KCC2 mod 5.2 | KCC2 sec1 inactive | KCC2 bumet counter 0.021 | KCC2 secondary2 inactive | HEK293 Tl flux 0.017 | KCC2 ouabain 0.028 | HEK293 Tl flux2 0.02
Cc1ccc(N=Nc2ccc(O)c3ncccc23)cc1C	KCNQ1 pot 11, KCC2 mod 8.2 | KCC2 sec1 inactive | KCC2 bumet counter 0.0077 | KCC2 secondary2 inactive | HEK293 Tl flux 0.014 | KCC2 ouabain inactive | HEK293 Tl flux2 inconclusive
COc1ccc(C(=O)OCC(=O)c2ccc(F)cc2)cc1OC	none (no result: KCNQ1 pot, KCNQ1 inh, KCC2 mod, hERG rescue, KCNK9 block)
O=C(Cc1cccs1)Nc1ccc(S(=O)(=O)N2CCCC2)cc1	KCC2 mod -3.7 | KCC2 sec1 inactive | KCC2 bumet counter inactive | KCC2 secondary2 inactive | HEK293 Tl flux inactive | KCC2 ouabain inactive | HEK293 Tl flux2 inactive
CC(C)NC(=S)N=Nc1c(O)[nH]c2ccc(C(C)C)cc12	KCC2 mod 4.05 | KCC2 sec1 inactive | KCC2 bumet counter 0.0129 | KCC2 secondary2 inactive | HEK293 Tl flux 0.0149 | KCC2 ouabain inconclusive | HEK293 Tl flux2 0.014
O=S(=O)(Nc1ncnc2sc3c(c12)CCC3)c1ccc2ccccc2c1	KCC2 mod -3.1 (no result: KCNQ1 pot, KCNQ1 inh, hERG rescue, KCNK9 block) | KCC2 sec1 inactive | KCC2 bumet counter 0.0056 | KCC2 secondary2 inactive | HEK293 Tl flux inactive | KCC2 ouabain inactive | HEK293 Tl flux2 inactive
COCCNC(=O)CN(c1cc(C(F)(F)F)ccc1Cl)S(C)(=O)=O	KCC2 mod -4 | KCC2 sec1 inactive | KCC2 bumet counter inconclusive | KCC2 secondary2 inactive | HEK293 Tl flux inconclusive | KCC2 ouabain inactive | HEK293 Tl flux2 inactive
CCCn1c(SCC(=O)Nc2cc(Cl)ccc2OC)nc(O)cc1=O	none (no result: KCNQ1 pot, KCNQ1 inh, KCC2 mod, hERG rescue, KCNK9 block)
O=C(CSc1nnc(-c2cccs2)n1CC1CCCO1)c1cc2ccccc2o1 (stereo not drawn)	KCC2 mod -3.28 | KCC2 sec1 inactive | KCC2 bumet counter inactive | KCC2 secondary2 inactive | HEK293 Tl flux inactive | KCC2 ouabain inactive | HEK293 Tl flux2 inactive
COc1ccc(CC(=O)Nc2ccc(-c3nc4cc(C)ccc4o3)c(O)c2)cc1OC	KCC2 mod -5.4 | KCC2 sec1 inactive | KCC2 bumet counter inactive | KCC2 secondary2 inactive | HEK293 Tl flux inactive | KCC2 ouabain inactive | HEK293 Tl flux2 inactive
COC(=O)c1ccccc1NC(=S)N(Cc1ccc2c(c1)OCO2)Cc1cc2cc(C)ccc2[nH]c1=O	none
O=C(Cn1cnc2c(nnn2Cc2ccccc2)c1=O)c1ccccc1	KCC2 mod -4.7 | KCC2 sec1 inactive | KCC2 bumet counter inactive | KCC2 secondary2 0.024 | HEK293 Tl flux inconclusive | KCC2 ouabain 0.014 | HEK293 Tl flux2 inactive
O=C(CSc1nc2c(c(=O)n1-c1ccccc1)SCC2)N1CCN(c2ccccc2)CC1	KCC2 mod -7.6 | KCC2 sec1 inactive | KCC2 bumet counter inactive | KCC2 secondary2 inactive | HEK293 Tl flux inactive | KCC2 ouabain 0.012 | HEK293 Tl flux2 inconclusive
COc1ccc(C(C(=O)NC2CCCCC2)N(Cc2cccnc2)C(=O)c2snc(C(N)=O)c2N)cc1 (stereo not drawn)	none (no result: KCC2 mod)
O=C(Cn1nc(-c2ccc(Cl)cc2)ccc1=O)N1CCN(c2ccccc2)CC1	none (no result: KCC2 mod) | KCC2 sec1 inactive | KCC2 bumet counter inactive | KCC2 secondary2 inactive | HEK293 Tl flux inactive | KCC2 ouabain inconclusive | HEK293 Tl flux2 inactive
CNCc1ccccc1Sc1ccc(OC)cc1	none
CSc1nc(SC(C)C(=O)O)c2c3c(sc2n1)COC(C)(C)C3 (stereo not drawn)	KCC2 mod 4.8 | KCC2 sec1 inactive | KCC2 bumet counter 0.02 | KCC2 secondary2 inconclusive | HEK293 Tl flux 0.032 | KCC2 ouabain 0.034 | HEK293 Tl flux2 0.021
C=C(C)Cn1c(N2CCC(Cc3ccccc3)CC2)nc2c1c(=O)[nH]c(=O)n2C	KCC2 mod -3.6 | KCC2 sec1 inactive | KCC2 bumet counter 0.0059 | KCC2 secondary2 0.024 | HEK293 Tl flux inactive | KCC2 ouabain 0.016 | HEK293 Tl flux2 inactive
Cc1c(-c2n[nH]c(=S)n2-c2ccc(Br)cc2)nnn1-c1ccc(Cl)cc1	KCC2 mod 5.4 | KCC2 sec1 inactive | KCC2 bumet counter 0.024 | KCC2 secondary2 inactive | HEK293 Tl flux 0.01 | KCC2 ouabain inactive | HEK293 Tl flux2 inconclusive
CCC1=NN2C(=N)/C(=C/c3cc(C)n(Cc4ccccc4)c3C)C(=O)N=C2S1	none
Cc1cccc(NC(=O)CSc2nnc(NC(=O)CN3CCCCC3)s2)c1	none (no result: KCNK3 block)
Cc1cccc(Nc2nnc(SCC(=O)Nc3cccc(S(=O)(=O)N4CCCCC4)c3)s2)c1	KCC2 mod -5.1 | KCC2 sec1 inactive | KCC2 bumet counter inactive | KCC2 secondary2 inconclusive | HEK293 Tl flux inconclusive | KCC2 ouabain 0.014 | HEK293 Tl flux2 inactive
Cc1ccc(C)c(S(=O)(=O)N2CCC(c3nc4c(nnn4Cc4ccc(F)cc4)c(=O)[nH]3)CC2)c1	KCC2 mod -4.24 (no result: KCNQ1 pot, KCNQ1 inh, hERG rescue, KCNK9 block) | KCC2 sec1 inactive | KCC2 bumet counter inactive | KCC2 secondary2 inactive | HEK293 Tl flux inactive | KCC2 ouabain 0.0163 | HEK293 Tl flux2 inactive
C=CCn1c(Sc2nncn2C)nc2c1c(=O)[nH]c(=O)n2C	none (no result: KCC2 mod) | KCC2 sec1 inconclusive | KCC2 bumet counter inactive | KCC2 secondary2 inactive | HEK293 Tl flux inactive | KCC2 ouabain inactive | HEK293 Tl flux2 inactive
COc1ccc(C)cc1S(=O)(=O)n1cnc2ccccc21	none (no result: KCC2 mod)
COc1ccc(NC(=O)CCC2CCCCC2)cc1S(=O)(=O)N1CCCCC1	KCC2 mod -3.94 | KCC2 sec1 inactive | KCC2 bumet counter inactive | KCC2 secondary2 inactive | HEK293 Tl flux inactive | KCC2 ouabain inactive | HEK293 Tl flux2 inactive
